One may read the IC50 as the midpoint of a concentration-inhibition curve.

From ChEMBL document CHEMBL1926530, “Novel pyrazolo[1,5-a]pyridines as p110α-selective PI3 kinase inhibitors: Exploring the benzenesulfonohydrazide SAR” (Bioorg Med Chem, 2012) come the findings set out here.

SMILES strings stand for the structures.

In test [1] the target is T1, Phosphatidylinositol 4,5-bisphosphate 3-kinase catalytic subunit delta isoform (Homo sapiens, UniProt O00329).
T1 sequence (O00329 whole entry): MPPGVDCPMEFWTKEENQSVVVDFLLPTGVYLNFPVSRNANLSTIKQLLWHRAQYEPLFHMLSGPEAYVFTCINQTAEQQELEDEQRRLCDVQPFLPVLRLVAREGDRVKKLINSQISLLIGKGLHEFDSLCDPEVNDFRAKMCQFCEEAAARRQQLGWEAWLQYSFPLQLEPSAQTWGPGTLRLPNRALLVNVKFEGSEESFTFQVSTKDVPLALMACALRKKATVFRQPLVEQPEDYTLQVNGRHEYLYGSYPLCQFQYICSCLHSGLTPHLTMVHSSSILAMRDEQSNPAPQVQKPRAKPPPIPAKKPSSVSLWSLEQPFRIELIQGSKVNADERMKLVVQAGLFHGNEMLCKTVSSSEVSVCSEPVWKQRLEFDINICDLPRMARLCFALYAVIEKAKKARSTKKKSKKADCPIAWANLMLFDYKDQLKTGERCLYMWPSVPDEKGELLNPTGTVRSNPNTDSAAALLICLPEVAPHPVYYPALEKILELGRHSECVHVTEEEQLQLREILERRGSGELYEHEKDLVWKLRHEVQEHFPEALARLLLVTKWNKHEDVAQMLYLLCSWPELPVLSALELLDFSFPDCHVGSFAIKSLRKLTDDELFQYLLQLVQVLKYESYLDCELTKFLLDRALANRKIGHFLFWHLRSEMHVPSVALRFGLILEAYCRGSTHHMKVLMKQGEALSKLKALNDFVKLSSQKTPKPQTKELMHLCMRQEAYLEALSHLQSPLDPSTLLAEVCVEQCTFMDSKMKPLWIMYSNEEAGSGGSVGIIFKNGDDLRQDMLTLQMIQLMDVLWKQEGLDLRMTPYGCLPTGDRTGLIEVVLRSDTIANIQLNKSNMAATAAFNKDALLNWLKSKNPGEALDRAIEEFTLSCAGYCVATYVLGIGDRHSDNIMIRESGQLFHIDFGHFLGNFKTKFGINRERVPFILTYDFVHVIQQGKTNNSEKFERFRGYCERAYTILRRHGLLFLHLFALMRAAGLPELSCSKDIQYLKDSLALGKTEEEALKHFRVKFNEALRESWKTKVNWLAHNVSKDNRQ
The experiment in a line: Inhibition of recombinant PI3K p110delta using L-alpha-phosphatidylinositol as substrate and [gamma33P]ATP after 60 mins by thin layer chromatographic technique. In short, it runs like this: (§1)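 In-house recombinant enzyme (0.1 µg) with L-α-phosphatidylinositol in 40 mM Tris-HCl pH 7.4, 200 mM NaCl, 1 mM EDTA; DMSO 1% final. Started with 5 mM MgCl₂, 100 µM ATP plus [γ-³³P]ATP; 1 h at room temperature, stopped with 1 M HCl. Lipids extracted, separated by TLC, phosphorimaged. Nine inhibitor concentrations; two experiments, IC50 averaged.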

Test [2] deals with Phosphatidylinositol 4,5-bisphosphate 3-kinase catalytic subunit beta isoform (Homo sapiens, UniProt P42338). The experiment in a line: Inhibition of recombinant PI3K p110beta using L-alpha-phosphatidylinositol as substrate and [gamma33P]ATP after 60 mins by thin layer chromatographic technique. The method, boiled down: as §1
Sequence of Phosphatidylinositol 4,5-bisphosphate 3-kinase catalytic subunit beta isoform (P42338 whole entry, canonical isoform): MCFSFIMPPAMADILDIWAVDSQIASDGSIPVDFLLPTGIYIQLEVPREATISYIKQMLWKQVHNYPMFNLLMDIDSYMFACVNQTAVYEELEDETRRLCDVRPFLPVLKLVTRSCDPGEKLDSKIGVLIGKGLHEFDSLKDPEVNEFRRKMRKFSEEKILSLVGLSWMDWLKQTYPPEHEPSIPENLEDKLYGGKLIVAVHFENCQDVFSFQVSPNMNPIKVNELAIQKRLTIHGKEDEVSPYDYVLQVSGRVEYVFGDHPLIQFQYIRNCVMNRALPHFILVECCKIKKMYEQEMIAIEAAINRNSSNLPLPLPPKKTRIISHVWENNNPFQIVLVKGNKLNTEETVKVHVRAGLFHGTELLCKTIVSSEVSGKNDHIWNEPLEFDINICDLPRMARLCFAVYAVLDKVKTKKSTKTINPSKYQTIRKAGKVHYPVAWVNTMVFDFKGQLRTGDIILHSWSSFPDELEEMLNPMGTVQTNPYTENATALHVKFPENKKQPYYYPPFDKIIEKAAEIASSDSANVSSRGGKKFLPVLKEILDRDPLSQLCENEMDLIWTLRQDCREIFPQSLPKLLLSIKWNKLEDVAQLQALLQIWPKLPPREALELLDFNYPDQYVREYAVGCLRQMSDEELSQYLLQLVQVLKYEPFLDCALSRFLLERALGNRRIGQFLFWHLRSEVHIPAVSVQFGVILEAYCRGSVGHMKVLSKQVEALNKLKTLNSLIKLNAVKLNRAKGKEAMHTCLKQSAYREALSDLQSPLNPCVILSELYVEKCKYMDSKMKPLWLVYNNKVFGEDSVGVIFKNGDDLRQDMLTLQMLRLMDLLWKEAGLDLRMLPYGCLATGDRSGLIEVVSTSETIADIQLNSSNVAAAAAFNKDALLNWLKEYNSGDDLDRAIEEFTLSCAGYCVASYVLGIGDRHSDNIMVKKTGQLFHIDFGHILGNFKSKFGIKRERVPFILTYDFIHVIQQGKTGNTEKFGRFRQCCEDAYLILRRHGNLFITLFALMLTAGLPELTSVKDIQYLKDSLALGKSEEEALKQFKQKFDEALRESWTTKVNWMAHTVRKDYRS
Test [3] in a line: Cytotoxicity against human NZB5 cells assessed as inhibition of [3H]thymidine incorporation measured after 5 days. The class given is functional, cell-based. The method, boiled down: (§2)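 Early-passage lines grown in α-MEM with insulin, transferrin, selenite and 5% FBS. Wells seeded with 1000 cells; inhibitor in dilution steps up to a maximum of 20. Five days under 5% O₂/5% CO₂/90% N₂, ³H-thymidine added for the last 6 h. Duplicates per dose; fit y = y₀ + ae^−bx; IC50 = 50% reduction in incorporation.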

The target in test [4] is Phosphatidylinositol 4,5-bisphosphate 3-kinase catalytic subunit alpha isoform (Homo sapiens, UniProt P42336). The experiment in a line: Inhibition of recombinant PI3K p110alpha using L-alpha-phosphatidylinositol as substrate and [gamma33P]ATP after 60 mins by thin layer chromatographic technique. The method, boiled down: as §1
Sequence of Phosphatidylinositol 4,5-bisphosphate 3-kinase catalytic subunit alpha isoform (P42336 whole entry, canonical isoform): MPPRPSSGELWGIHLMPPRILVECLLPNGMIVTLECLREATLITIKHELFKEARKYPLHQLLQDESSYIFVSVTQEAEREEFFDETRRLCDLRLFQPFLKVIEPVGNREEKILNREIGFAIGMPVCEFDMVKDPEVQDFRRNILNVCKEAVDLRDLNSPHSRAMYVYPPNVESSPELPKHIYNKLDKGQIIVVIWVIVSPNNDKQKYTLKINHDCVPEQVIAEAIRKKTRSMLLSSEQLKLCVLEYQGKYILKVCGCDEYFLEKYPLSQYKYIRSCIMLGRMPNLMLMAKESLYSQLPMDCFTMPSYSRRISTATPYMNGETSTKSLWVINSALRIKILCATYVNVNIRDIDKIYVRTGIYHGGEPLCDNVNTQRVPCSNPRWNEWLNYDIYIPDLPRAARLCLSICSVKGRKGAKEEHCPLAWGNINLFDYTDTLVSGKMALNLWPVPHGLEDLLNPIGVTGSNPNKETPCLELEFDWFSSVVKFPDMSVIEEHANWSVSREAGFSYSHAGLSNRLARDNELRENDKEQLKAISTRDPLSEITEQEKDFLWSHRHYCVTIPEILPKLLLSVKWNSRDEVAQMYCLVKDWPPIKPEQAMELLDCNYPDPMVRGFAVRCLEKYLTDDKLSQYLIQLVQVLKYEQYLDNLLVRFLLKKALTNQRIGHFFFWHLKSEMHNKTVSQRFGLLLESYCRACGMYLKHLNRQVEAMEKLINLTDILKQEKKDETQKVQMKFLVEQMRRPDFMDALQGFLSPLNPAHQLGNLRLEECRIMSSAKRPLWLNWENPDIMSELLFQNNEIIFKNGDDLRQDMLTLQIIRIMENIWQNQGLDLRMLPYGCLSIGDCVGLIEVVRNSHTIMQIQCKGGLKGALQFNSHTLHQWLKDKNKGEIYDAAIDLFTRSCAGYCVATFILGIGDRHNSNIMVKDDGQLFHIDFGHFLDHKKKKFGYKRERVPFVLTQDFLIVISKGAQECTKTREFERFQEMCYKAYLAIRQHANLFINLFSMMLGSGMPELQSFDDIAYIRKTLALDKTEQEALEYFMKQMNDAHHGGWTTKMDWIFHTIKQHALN
The nature of test [5]: Cytotoxicity against human NZOV9 cells harboring PI3K p110alpha Y1021C mutant assessed as inhibition of [3H]thymidine incorporation measured after 5 days. Type of test: functional, cell-based. The method, boiled down: as §2
For orientation: Incorporation of labelled thymidine or its analogues reports DNA synthesis.

Regarding `Cc1ccc(C(=O)O)cc1S(=O)(=O)N(C)/N=C/c1cnn2ccc(C#N)cc12`, the IC50 in test [1] is over 1000 nM; in test [2], over 1000 nM; in test [3], over 20000 nM; in test [4], over 1000 nM; in test [5], over 20000 nM.
Regarding `CC(=O)Nc1ccc(C)c(S(=O)(=O)N(C)/N=C/c2cnn3ccc(C#N)cc23)c1`, the IC50 in test [1] is over 1000 nM; in test [2], over 1000 nM; in test [3], over 20000 nM; in test [4], over 1000 nM; in test [5], over 20000 nM.
On to `Cc1ccc([N+](=O)[O-])cc1S(=O)(=O)N(Cc1ccccc1)/N=C/c1cnn2ccc(C#N)cc12`, for which the IC50 in test [1] was 32 nM; in test [2] it was over 1000 nM; in test [4] it was 27 nM; in test [5] it was 2500 nM.
For `Cc1ccc(C)c(S(=O)(=O)N(C)/N=C/c2cnn3ccc(C#N)cc23)c1`, the IC50 was over 1000 nM in test [1]; over 1000 nM in test [2]; 2100 nM in test [3]; 100 nM in test [4]; 880 nM in test [5].
As for `Cc1ccc([N+](=O)[O-])cc1S(=O)(=O)N(CCN1CCOCC1)/N=C/c1cnn2ccc(C#N)cc12`, the IC50 stood at 10 nM in test [1]; 230 nM in test [2]; 500 nM in test [3]; 4.5 nM in test [4]; 540 nM in test [5].
Turning to `Cc1ccc(F)cc1S(=O)(=O)N(C)/N=C/c1cnn2ccc(C#N)cc12`, the IC50 in test [1] was 310 nM; in test [2], 550 nM; in test [3], over 20000 nM; in test [4], 55 nM; in test [5] it was 14000 nM.
Taken in the same sequence, the figures for `Cc1ccc(Br)cc1S(=O)(=O)N(C)/N=C/c1cnn2ccc(C#N)cc12` were 180 nM, 620 nM, 700 nM, 13 nM and 570 nM.
Taken in the same sequence, the figures for `Cc1c([N+](=O)[O-])cccc1S(=O)(=O)N(C)/N=C/c1cnn2ccc(C#N)cc12` were over 1000 nM, over 1000 nM, over 20000 nM, over 1000 nM and over 20000 nM.
Taken in the same sequence, the figures for `CCN(CC)CCN(/N=C/c1cnn2ccc(C#N)cc12)S(=O)(=O)c1cc([N+](=O)[O-])ccc1C` were 110 nM, over 1000 nM, 3500 nM, 82 nM and 1700 nM.
As for `Cc1cccc([N+](=O)[O-])c1S(=O)(=O)N(C)/N=C/c1cnn2ccc(C#N)cc12`, the IC50 was 100 nM in test [1]; 340 nM in test [2]; 3700 nM in test [3]; 14 nM in test [4]; 7600 nM in test [5].
Turning to `Cc1ccc([N+](=O)[O-])cc1S(=O)(=O)N(CCN(C)C)/N=C/c1cnn2ccc(C#N)cc12`, the IC50 in test [1] came to 180 nM; in test [2], 490 nM; in test [3], 360 nM; in test [4], 77 nM; in test [5] it was 390 nM.
Taken in the same sequence, the figures for `CC(C)c1ccc([N+](=O)[O-])cc1S(=O)(=O)N(C)/N=C/c1cnn2ccc(C#N)cc12` were 39 nM, 300 nM, 180 nM, 1.8 nM and 260 nM.
As for `CCc1ccc([N+](=O)[O-])cc1S(=O)(=O)N(C)/N=C/c1cnn2ccc(C#N)cc12`, the IC50 in test [1] amounted to 13 nM; in test [2] it was 280 nM; in test [3], 170 nM; in test [4], 1.5 nM; in test [5], 80 nM.
Take `Cc1ccc([N+](=O)[O-])cc1C(=O)N(C)/N=C/c1cnn2ccc(C#N)cc12`: the IC50 in test [1] is 8.6 nM; in test [2], 68 nM; in test [3] it was over 20000 nM; in test [4], 17 nM; in test [5] it was over 20000 nM.
On to `Cc1ccc(NC(=O)C(F)(F)F)cc1S(=O)(=O)N(C)/N=C/c1cnn2ccc(C#N)cc12`, for which the IC50 is over 1000 nM in test [1]; over 1000 nM in test [2]; 2300 nM in test [3]; over 1000 nM in test [4]; 9100 nM in test [5].
`Cc1ccccc1S(=O)(=O)N(C)/N=C/c1cnn2ccc(C#N)cc12`: the IC50 was 2000 nM in test [1]; over 1000 nM in test [2]; over 20000 nM in test [3]; 700 nM in test [4]; 12000 nM in test [5].
`Cc1ccc(S(C)(=O)=O)cc1S(=O)(=O)N(C)/N=C/c1cnn2ccc(C#N)cc12`: the IC50 worked out at 200 nM in test [1]; 830 nM in test [2]; 500 nM in test [3]; 350 nM in test [4]; 620 nM in test [5].
For `Cc1ccc([N+](=O)[O-])cc1CN(C)/N=C/c1cnn2ccc(C#N)cc12`, in that order: 37 nM, 79 nM, 1700 nM, 40 nM and 1900 nM.
For `Cc1cc([N+](=O)[O-])ccc1S(=O)(=O)N(C)/N=C/c1cnn2ccc(C#N)cc12`, in that order: over 1000 nM, over 1000 nM, over 20000 nM, 65 nM and over 20000 nM.
Turning to `Cc1ccc(N)cc1S(=O)(=O)N(C)/N=C/c1cnn2ccc(C#N)cc12`, the IC50 in test [1], in test [2] and in test [4] was over 1000 nM each time.
Regarding `Cc1ccc(C(F)(F)F)cc1S(=O)(=O)N(C)/N=C/c1cnn2ccc(C#N)cc12`, the IC50 in test [1] worked out at 35 nM; in test [2], 60 nM; in test [3] it was 980 nM; in test [4], 21 nM; in test [5], 1300 nM.
For the molecule `Cc1ccc(C#N)cc1S(=O)(=O)N(C)/N=C/c1cnn2ccc(C#N)cc12`, the IC50 in test [1] came out at 59 nM; in test [2], 130 nM; in test [3], 280 nM; in test [4], 2.4 nM; in test [5], 210 nM.
As for `CN(/N=C/c1cnn2ccc(C#N)cc12)C(=O)c1cccc([N+](=O)[O-])c1`, the IC50 was 16 nM in test [1]; 67 nM in test [2]; 1800 nM in test [3]; 11 nM in test [4]; 6000 nM in test [5].
Taken in the same sequence, the figures for `CN(/N=C/c1cnn2ccc(C#N)cc12)S(=O)(=O)c1cc([N+](=O)[O-])ccc1Cl` were 24 nM, 64 nM, 880 nM, 0.5 nM and 350 nM.
In the case of `CN(/N=C/c1cnn2ccc(C#N)cc12)S(=O)(=O)c1cc([N+](=O)[O-])ccc1F`, the IC50 in test [1] worked out at 120 nM; in test [2] it was 44 nM; in test [3], 480 nM; in test [4], 4.7 nM; in test [5] it was 400 nM.
For `Cc1ccc(Cl)cc1S(=O)(=O)N(C)/N=C/c1cnn2ccc(C#N)cc12`, in that order: 230 nM, 360 nM, 670 nM, 13 nM and 540 nM.
As for `COC(=O)c1ccc(C)c(S(=O)(=O)N(C)/N=C/c2cnn3ccc(C#N)cc23)c1`, the half-maximal inhibitory concentration (IC50) in test [1] is 400 nM; in test [2] it was over 1000 nM; in test [3], 2400 nM; in test [4], 990 nM; in test [5], 1900 nM.
For `Cc1ccc([N+](=O)[O-])cc1S(=O)(=O)N(CCN1CCCCC1)/N=C/c1cnn2ccc(C#N)cc12`, in that order: 89 nM, over 1000 nM, 1100 nM, 140 nM and 490 nM.
